According to PMC4561207 (Child's nervous system : ChNS : official journal of the …, 2015):

Assay: Adverse events regardless of attribution
Format: in vivo, human
Method in brief: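 Children with recurrent/refractory CNS tumours took oral drug once daily, continuously, in 28-day cycles. Dosing was stratified by EIACD use, with start/escalation levels 20–40 mg/m² (no EIACD) or 15–32 mg/m² (EIACD). Monitoring included weekly exam, serum chemistries, CBC and urine protein for 8 weeks, and TSH before each cycle. Events other than hypertension were graded by CTCAE v3, later v4.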

With `COc1cc2c(Oc3ccc4[nH]c(C)cc4c3F)ncnc2cc1OCCCN1CCCC1` [cediranib, Cediranib] the “Abdominal pain, events (patients)” value (grade 1 AE) was 5(5), the “Acidosis, events (patients)” value (grade 1 AE) was 7(5) and the “Alanine aminotransferase increased, events (patients)” value (shortened to “Alanine aminotransferase increased”) (grade 1 AE) was 44(25). The “Alkaline phosphatase increased, events (patients)” value (grade 1 AE) was 4(3), the “Anal mucositis, events (patients)” value (grade 1 AE) was 1(1) and the “Anal pain, events (patients)” value (grade 1 AE) was 1(1). For the same compound, the “Anemia, events (patients)” value (grade 1 AE) was 4(4), the “Anorexia, events (patients)” value (grade 1 AE) was 9(9) and the “Aspartate aminotransferase increased, events (patients)” value (grade 1 AE) was 38(20). For the same compound, the “Back pain, events (patients)” value (grade 1 AE) was 4(3), the “Blood bilirubin increased, events (patients)” value (grade 1 AE) was 17(10) and the “Bone pain, events (patients)” value (grade 1 AE) was 1(1). For the same compound, the “Cardiac troponin I increased, events (patients)” value (grade 1 AE) was 1(1), the “Chest wall pain, events (patients)” value (grade 1 AE) was 1(1) and the “Cholesterol high, events (patients)” value (grade 1 AE) was 1(1). For the same compound, the “Chronic kidney disease, events (patients)” value (grade 1 AE) was 1(1), the “Constipation, events (patients)” value (grade 1 AE) was 7(4) and the “Cough, events (patients)” value (grade 1 AE) was 4(4). The “Creatinine increased, events (patients)” value (grade 1 AE) was 3(2), the “Dehydration, events (patients)” value (grade 1 AE) was 2(2) and the “Depression, events (patients)” value (grade 1 AE) was 3(3). For the same compound, the “Diarrhea, events (patients)” value (grade 1 AE) was 44(30), the “Dizziness, events (patients)” value (grade 1 AE) was 3(3) and the “Dry mouth, events (patients)” value (grade 1 AE) was 1(1). For the same compound, the “Dry skin, events (patients)” value (grade 1 AE) was 1(1), the “Dyspepsia, events (patients)” value (grade 1 AE) was 3(3) and the “Edema face, events (patients)” value (grade 1 AE) was 1(1). For the same compound, the “Edema limbs, events (patients)” value (grade 1 AE) was 2(2), the “Endocrine disorders - Other, specify, events (patients)” value (grade 1 AE) was 1(1) and the “Epistaxis, events (patients)” value (grade 1 AE) was 6(5). For the same compound, the “Eye disorders - Other, specify, events (patients)” value (grade 1 AE) was 1(1), the “Fatigue, events (patients)” value (grade 1 AE) was 11(10) and the “Fecal incontinence, events (patients)” value (grade 1 AE) was 2(2). The “Fever, events (patients)” value (grade 1 AE) was 2(2), the “GGT increased, events (patients)” value (grade 1 AE) was 1(1) and the “Gastritis, events (patients)” value (grade 1 AE) was 2(2). The “Gastrointestinal disorders - Other, specify, events (patients)” value (grade 1 AE) was 1(1), the “Headache, events (patients)” value (grade 1 AE) was 21(12) and the “Hematuria, events (patients)” value (grade 1 AE) was 5(3). The “Hemoglobin increased, events (patients)” value (grade 1 AE) was 11(6), the “Hoarseness, events (patients)” value (grade 1 AE) was 1(1) and the “Hypercalcemia, events (patients)” value (grade 1 AE) was 6(3). The “Hyperglycemia, events (patients)” value (grade 1 AE) was 19(14), the “Hyperkalemia, events (patients)” value (grade 1 AE) was 3(3) and the “Hypermagnesemia, events (patients)” value (grade 1 AE) was 14(9). For the same compound, the “Hypernatremia, events (patients)” value (grade 1 AE) was 8(5), the “Hypertension, events (patients)” value (grade 1 AE) was 21(14) and the “Hyperthyroidism, events (patients)” value (grade 1 AE) was 2(2). The “Hypoalbuminemia, events (patients)” value (grade 1 AE) was 25(16), the “Hypocalcemia, events (patients)” value (grade 1 AE) was 23(14) and the “Hypoglycemia, events (patients)” value (grade 1 AE) was 5(5). For the same compound, the “Hypokalemia, events (patients)” value (grade 1 AE) was 20(16), the “Hypomagnesemia, events (patients)” value (grade 1 AE) was 8(6) and the “Hyponatremia, events (patients)” value (grade 1 AE) was 23(12). The “Hypophosphatemia, events (patients)” value (grade 1 AE) was 15(12), the “Hypothyroidism, events (patients)” value (grade 1 AE) was 10(10) and the “INR increased, events (patients)” value (grade 1 AE) was 1(1). The “Investigations - Other, specify, events (patients)” value (grade 1 AE) was 2(2), the “Joint effusion, events (patients)” value (grade 1 AE) was 1(1) and the “Leukoencephalopathy, events (patients)” value (grade 1 AE) was 1(1). The “Lymphocyte count decreased, events (patients)” value (grade 1 AE) was 13(10), the “Malaise, events (patients)” value (grade 1 AE) was 3(1) and the “Mucositis oral, events (patients)” value (grade 1 AE) was 1(1). The “Myalgia, events (patients)” value (grade 1 AE) was 1(1), the “Nausea, events (patients)” value (grade 1 AE) was 18(13) and the “Nervous system disorders - Other, specify, events (patients)” value (grade 1 AE) was 2(2). The “Neutrophil count decreased, events (patients)” value (grade 1 AE) was 13(8), the “Non-cardiac chest pain, events (patients)” value (grade 1 AE) was 2(2) and the “Oral pain, events (patients)” value (grade 1 AE) was 2(2). For the same compound, the “Pain in extremity, events (patients)” value (grade 1 AE) was 6(5), the “Pain, events (patients)” value (grade 1 AE) was 3(3) and the “Palmar-plantar erythrodysesthesia syndrome, events (patients)” value (grade 1 AE) was 4(4). The “Platelet count decreased, events (patients)” value (grade 1 AE) was 23(17), the “Proteinuria, events (patients)” value (grade 1 AE) was 22(14) and the “Rash acneiform, events (patients)” value (grade 1 AE) was 2(2). The “Rash maculo-papular, events (patients)” value (grade 1 AE) was 6(5), the “Rectal pain, events (patients)” value (grade 1 AE) was 1(1) and the “Renal and urinary disorders - Other, specify, events (patients)” value (grade 1 AE) was 1(1). For the same compound, the “Respiratory, thoracic and mediastinal disorders - Other, specify, events (patients)” value (grade 1 AE) was 1(1), the “Serum amylase increased, events (patients)” value (grade 1 AE) was 1(1) and the “Skin and subcutaneous tissue disorders - Other, specify, events (patients)” value (grade 1 AE) was 1(1). For the same compound, the “Stomach pain, events (patients)” value (grade 1 AE) was 3(3), the “Urinary frequency, events (patients)” value (grade 1 AE) was 2(2) and the “Urinary retention, events (patients)” value (grade 1 AE) was 2(2). For the same compound, the “Vascular disorders - Other, specify, events (patients)” value (grade 1 AE) was 2(2), the “Voice alteration, events (patients)” value (grade 1 AE) was 2(2) and the “Vomiting, events (patients)” value (grade 1 AE) was 33(19). The “Weight loss, events (patients)” value (grade 1 AE) was 2(2), the “White blood cell decreased, events (patients)” value (grade 1 AE) was 17(14) and the “Abdominal pain, events (patients)” value (grade 2 AE) was 5(5). For the same compound, the “Alanine aminotransferase increased” value (grade 2 AE) was 18(10), the “Anemia, events (patients)” value (grade 2 AE) was 1(1) and the “Anorexia, events (patients)” value (grade 2 AE) was 6(6). The “Arthralgia, events (patients)” value (grade 2 AE) was 1(1), the “Aspartate aminotransferase increased, events (patients)” value (grade 2 AE) was 4(4) and the “Back pain, events (patients)” value (grade 2 AE) was 1(1). For the same compound, the “Blood bilirubin increased, events (patients)” value (grade 2 AE) was 1(1), the “Bone pain, events (patients)” value (grade 2 AE) was 2(2) and the “Confusion, events (patients)” value (grade 2 AE) was 1(1). For the same compound, the “Constipation, events (patients)” value (grade 2 AE) was 2(2), the “Cough, events (patients)” value (grade 2 AE) was 1(1) and the “Creatinine increased, events (patients)” value (grade 2 AE) was 2(2). For the same compound, the “Dehydration, events (patients)” value (grade 2 AE) was 2(2), the “Diarrhea, events (patients)” value (grade 2 AE) was 16(11) and the “Dizziness, events (patients)” value (grade 2 AE) was 2(1). The “Dyspepsia, events (patients)” value (grade 2 AE) was 1(1), the “Dysphasia, events (patients)” value (grade 2 AE) was 1(1) and the “Endocrine disorders - Other, specify, events (patients)” value (grade 2 AE) was 1(1). For the same compound, the “Fatigue, events (patients)” value (grade 2 AE) was 10(10), the “Fever, events (patients)” value (grade 2 AE) was 1(1) and the “Flushing, events (patients)” value (grade 2 AE) was 3(1). The “Gastrointestinal disorders - Other, specify, events (patients)” value (grade 2 AE) was 1(1), the “Headache, events (patients)” value (grade 2 AE) was 10(7) and the “Hemoglobin increased, events (patients)” value (grade 2 AE) was 1(1). The “Hydrocephalus, events (patients)” value (grade 2 AE) was 2(2), the “Hyperglycemia, events (patients)” value (grade 2 AE) was 3(3) and the “Hypernatremia, events (patients)” value (grade 2 AE) was 4(1). For the same compound, the “Hypertension, events (patients)” value (grade 2 AE) was 28(28), the “Hypoalbuminemia, events (patients)” value (grade 2 AE) was 9(7) and the “Hypocalcemia, events (patients)” value (grade 2 AE) was 3(3). The “Hypoglycemia, events (patients)” value (grade 2 AE) was 1(1), the “Hypomagnesemia, events (patients)” value (grade 2 AE) was 1(1) and the “Hypophosphatemia, events (patients)” value (grade 2 AE) was 6(4). The “Hypothyroidism, events (patients)” value (grade 2 AE) was 10(10), the “Hypoxia, events (patients)” value (grade 2 AE) was 1(1) and the “Intracranial hemorrhage, events (patients)” value (grade 2 AE) was 4(4). The “Lipase increased, events (patients)” value (grade 2 AE) was 1(1), the “Lymphocyte count decreased, events (patients)” value (grade 2 AE) was 12(8) and the “Mucositis oral, events (patients)” value (grade 2 AE) was 2(2). The “Myalgia, events (patients)” value (grade 2 AE) was 2(2), the “Nausea, events (patients)” value (grade 2 AE) was 4(4) and the “Nervous system disorders - Other, specify, events (patients)” value (grade 2 AE) was 1(1). For the same compound, the “Neutrophil count decreased, events (patients)” value (grade 2 AE) was 8(5), the “Non-cardiac chest pain, events (patients)” value (grade 2 AE) was 1(1) and the “Pain in extremity, events (patients)” value (grade 2 AE) was 3(3). The “Pain, events (patients)” value (grade 2 AE) was 1(1), the “Palmar-plantar erythrodysesthesia syndrome, events (patients)” value (grade 2 AE) was 10(7) and the “Pericardial effusion, events (patients)” value (grade 2 AE) was 1(1). The “Peripheral motor neuropathy, events (patients)” value (grade 2 AE) was 2(2), the “Platelet count decreased, events (patients)” value (grade 2 AE) was 3(3) and the “Pleural effusion, events (patients)” value (grade 2 AE) was 1(1). The “Proteinuria, events (patients)” value (grade 2 AE) was 15(14), the “Respiratory, thoracic and mediastinal disorders - Other, specify, events (patients)” value (grade 2 AE) was 1(1) and the “Reversible posterior leukoencephalopathy syndrome, events (patients)” value (grade 2 AE) was 1(1). For the same compound, the “Seizure, events (patients)” value (grade 2 AE) was 3(3), the “Skin and subcutaneous tissue disorders - Other, specify, events (patients)” value (grade 2 AE) was 1(1) and the “Skin ulceration, events (patients)” value (grade 2 AE) was 2(2). The “Urinary retention, events (patients)” value (grade 2 AE) was 1(1), the “Vomiting, events (patients)” value (grade 2 AE) was 6(6) and the “Weight loss, events (patients)” value (grade 2 AE) was 2(2). For the same compound, the “White blood cell decreased, events (patients)” value (grade 2 AE) was 5(3), the “Abdominal pain, events (patients)” value (grade 3 AE) was 1(1) and the “Alanine aminotransferase increased” value (grade 3 AE) was 7(6).
